The source made the active and inactive calls. The rule behind the calls is not given here.
Assays:
[1] = molecular target: T1, Melanocyte-stimulating hormone receptor (Homo sapiens, UniProt Q01726); experiment: In vitro effective concentration towards human Melanocortin 1 receptor (MC1R) in SPA-based cAMP assay in melanoma cells; assay type: cell-based
Melanocortin receptor 4 [2] = molecular target: T2, Melanocortin receptor 4 (Homo sapiens, UniProt P32245); experiment: In vitro effective concentration towards human Melanocortin 4 receptor (MC4R) was determined by a SPA-based cAMP assay in melanoma cells; assay type: cell-based
[3] = molecular target: T1, Melanocyte-stimulating hormone receptor; experiment: In vitro intrinsic activity against human Melanocortin 1 receptor (MC1R)
Melanocortin receptor 4 [4] = molecular target: T2, Melanocortin receptor 4; experiment: In vitro intrinsic activity against human Melanocortin 4 receptor (MC4R)
Melanocortin receptor 5 [5] = molecular target: T3, Melanocortin receptor 5 (Homo sapiens, UniProt P33032); experiment: In vitro effective concentration towards human Melanocortin 5 receptor (MC5R) was determined by a SPA-based cAMP assay in melanoma cells; assay type: cell-based
Melanocortin receptor 3 [6] = molecular target: T4, Melanocortin receptor 3 (Homo sapiens, UniProt P41968); experiment: In vitro effective concentration towards human Melanocortin 3 receptor (MC3R) was determined by a SPA-based cAMP assay in melanoma cells; assay type: cell-based
[7] = molecular target: T1, Melanocyte-stimulating hormone receptor; experiment: In vitro inhibitory concentration against human Melanocortin 1 receptor (MC1R)
Melanocortin receptor 5 [8] = molecular target: T3, Melanocortin receptor 5; experiment: In vitro intrinsic activity against human Melanocortin 5 receptor (MC5R)
Outline: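 A SPA-based cAMP assay was run in CHO cells overexpressing human MC-5R. EC50 and intrinsic activity (%) are given ± SEM.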

Melanocortin receptor 3 [9] = molecular target: T4, Melanocortin receptor 3; experiment: In vitro intrinsic activity against human Melanocortin 3 receptor (MC3R)
[10] = MRT value was determined by intravenous administration of 6.8 umol/kg dose in mice; assay type: ADME, organism-based; details: mouse, in vivo
Outline: (§1)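 Balb/c mice (n = 3) given a single intravenous dose of 6.8 μmol/kg in 50:50 PEG400–water, with plasma pharmacokinetic parameters derived from the concentration–time profile.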

[11] = Cl value was determined by intravenous administration of 6.8 umol/kg dose in mice; assay type: ADME, organism-based; details: mouse, in vivo; outline: as §1
[12] = Vss value was determined by intravenous administration of 6.8 umol/kg dose in mice; assay type: ADME, organism-based; details: mouse, in vivo, read-out: Vss; outline: as §1
[13] = Half life by intravenous administration of 6.8 umol/kg dose in mice; assay type: ADME, organism-based; details: mouse, in vivo; outline: as §1
[14] = Cmax value was evaluated in mice by intravenous administration of 6.8 umol/kg dose; assay type: ADME, organism-based; design: dose 6.8 umol/kg, route intravenous; details: mouse, in vivo; outline: as §1
Melanocortin receptor 3 [15] = molecular target: T4, Melanocortin receptor 3; experiment: In vitro inhibitory concentration against human Melanocortin 3 receptor (MC3R)
Melanocortin receptor 3 [16] = molecular target: T4, Melanocortin receptor 3; experiment: In vitro effective concentration towards human Melanocortin-3 receptor (MC3R) was determined by a SPA-based cAMP assay in melanoma cells; assay type: cell-based

T3 sequence (P33032 whole entry): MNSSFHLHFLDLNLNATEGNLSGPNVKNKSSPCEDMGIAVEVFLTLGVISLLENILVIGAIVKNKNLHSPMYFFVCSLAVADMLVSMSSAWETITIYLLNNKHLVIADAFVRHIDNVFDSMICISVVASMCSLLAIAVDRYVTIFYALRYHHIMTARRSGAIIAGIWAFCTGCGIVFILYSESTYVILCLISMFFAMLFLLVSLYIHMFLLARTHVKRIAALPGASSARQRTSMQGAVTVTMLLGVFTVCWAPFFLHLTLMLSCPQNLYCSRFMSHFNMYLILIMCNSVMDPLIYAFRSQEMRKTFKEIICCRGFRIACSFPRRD
T2 sequence (P32245 whole entry): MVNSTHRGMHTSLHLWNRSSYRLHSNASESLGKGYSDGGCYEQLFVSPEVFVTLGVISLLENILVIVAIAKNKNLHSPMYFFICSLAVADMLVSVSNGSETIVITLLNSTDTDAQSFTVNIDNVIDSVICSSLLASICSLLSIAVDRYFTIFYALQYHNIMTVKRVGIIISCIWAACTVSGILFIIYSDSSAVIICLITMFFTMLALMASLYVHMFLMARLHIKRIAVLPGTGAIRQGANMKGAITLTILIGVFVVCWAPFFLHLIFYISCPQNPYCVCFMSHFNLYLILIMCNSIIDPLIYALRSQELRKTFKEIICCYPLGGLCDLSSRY
T4 sequence (P41968 whole entry): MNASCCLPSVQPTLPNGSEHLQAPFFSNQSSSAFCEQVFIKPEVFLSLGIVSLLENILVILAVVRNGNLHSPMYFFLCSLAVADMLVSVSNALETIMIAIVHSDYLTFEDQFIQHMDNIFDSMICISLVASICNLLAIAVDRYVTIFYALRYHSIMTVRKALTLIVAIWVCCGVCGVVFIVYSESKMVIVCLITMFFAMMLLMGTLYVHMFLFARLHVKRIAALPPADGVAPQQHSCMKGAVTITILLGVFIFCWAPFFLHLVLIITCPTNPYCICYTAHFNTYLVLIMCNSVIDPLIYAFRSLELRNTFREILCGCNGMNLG

| SMILES | EC50 [1] | EC50 (Melanocortin receptor 4 [2]) | Intrinsic activity [3] | Intrinsic activity (Melanocortin receptor 4 [4]) | EC50 (Melanocortin receptor 5 [5]) | IC50 [7] | Intrinsic activity (Melanocortin receptor 5 [8]) | Intrinsic activity (Melanocortin receptor 3 [9]) | other results |
| --- | --- | --- | --- | --- | --- | --- | --- | --- | --- |
| COc1ccc(C[C@@H](NC(=O)[C@H]2Cc3ccccc3CN2)C(=O)N2CCC3(CC2)CN(S(C)(=O)=O)c2ccccc23)cc1 | 220 nM | 40 nM | 80% | 95% |  |  |  |  |  |
| CCCC(=O)C1(c2ccccc2)CCN(C(=O)[C@@H](Cc2ccc(OC)cc2)NC(=O)[C@@H](Cc2c[nH]cn2)NC(C)=O)CC1 | 0.35 nM | 23 nM | 96% | 96% | 3.9 µM | 5.1 nM | 90% | 90% | EC50 (Melanocortin receptor 3 [6]): 2200 nM |
| CCCC(=O)C1(c2ccccc2)CCN(C(=O)[C@@H](Cc2ccc(OC)cc2)NC(=O)[C@@H](N)Cc2cncn2C)CC1 | 28 nM | 2600 nM | 92% | 39% | 4.4 µM | 120 nM | 15% | 2.1% | MRT [10]: 1.2 h; clearance [11]: 110 mL/min/kg; Vd [12]: 8.2 L/kg; half-life [13]: 90 min; Cmax [14]: 2200 nM; NA (Melanocortin receptor 3 [15]): inactive |
| CCCC(=O)C1(c2ccccc2)CCN(C(=O)[C@@H](Cc2ccc(OC)cc2)NC(=O)[C@H](O)Cc2c[nH]cn2)CC1 |  |  | 90% | 95% |  |  | 20% | 85% |  |
| CCCC(=O)C1(c2ccccc2)CCN(C(=O)[C@@H](Cc2ccc(OC)cc2)NC(=O)[C@H](N)Cc2c[nH]cn2)CC1 |  |  | 93% | 103% |  |  | 40% | 98% |  |
| CCCC(=O)C1(c2ccccc2)CCN(C(=O)[C@@H](Cc2ccc(OC)cc2)NC(=O)[C@@H](N)Cc2c[nH]cn2)CC1 |  |  | 67% |  |  |  |  |  |  |

Second part, led by results:

| EC50 [1] | EC50 (Melanocortin receptor 4 [2]) | Intrinsic activity [3] | Intrinsic activity (Melanocortin receptor 4 [4]) | EC50 (Melanocortin receptor 5 [5]) | IC50 [7] | Intrinsic activity (Melanocortin receptor 5 [8]) | Intrinsic activity (Melanocortin receptor 3 [9]) | SMILES | other results |
| --- | --- | --- | --- | --- | --- | --- | --- | --- | --- |
| 0.19 nM | 2.9 nM |  |  | 2.1 µM | 3.1 nM |  |  | CCCC(=O)C1(c2ccccc2)CCN(C(=O)[C@@H](Cc2ccc(OC)cc2)NC(=O)[C@@H](Cc2cnc[nH]2)NC(=O)c2ccccc2)CC1 | EC50 (Melanocortin receptor 3 [6]): 250 nM |
| 510 nM |  | 34% |  |  | 1500 nM |  |  | CCCC(=O)C1(c2ccccc2)CCN(C(=O)[C@@H](Cc2ccc(OC)cc2)NC(=O)[C@H](N)Cc2cncn2C)CC1 |  |
| 3.8 nM | 77 nM |  |  | 2.7 µM | 5.5 nM |  |  | CCCC(=O)C1(c2ccccc2)CCN(C(=O)[C@@H](Cc2ccc(OC)cc2)NC(=O)[C@H](O)Cc2cnc[nH]2)CC1 | EC50 (Melanocortin receptor 3 [16]): 3.9 µM |
|  |  | 98% | 95% |  |  | 65% | 100% | CCCC(=O)C1(c2ccccc2)CCN(C(=O)[C@@H](Cc2ccc(OC)cc2)NC(=O)[C@@H](Cc2c[nH]cn2)NC(=O)c2ccccc2)CC1 |  |
| 2.5 nM | 840 nM |  |  | 9.4 µM | 18 nM |  |  | CCCC(=O)C1(c2ccccc2)CCN(C(=O)[C@@H](Cc2ccc(OC)cc2)NC(=O)CCc2cnc[nH]2)CC1 | EC50 (Melanocortin receptor 3 [6]): 7000 nM |
| 1.5 nM | 630 nM |  |  | 10 µM | 32 nM |  |  | CCCC(=O)C1(c2ccccc2)CCN(C(=O)[C@@H](Cc2ccc(OC)cc2)NC(=O)[C@H](N)Cc2cnc[nH]2)CC1 | EC50 (Melanocortin receptor 3 [6]): 1700 nM |
| 400 nM |  |  |  |  | 1300 nM |  |  | CCCC(=O)C1(c2ccccc2)CCN(C(=O)[C@@H](Cc2ccc(OC)cc2)NC(=O)[C@@H](N)Cc2cnc[nH]2)CC1 |  |
|  |  | 97% | 92% |  |  | 32% | 85% | CCCC(=O)C1(c2ccccc2)CCN(C(=O)[C@@H](Cc2ccc(OC)cc2)NC(=O)CCc2c[nH]cn2)CC1 |  |
